This is a sample that favours compounds with a hit; in the whole collection about 2.8% have one here.
SDO1 yeast rescue: compounds rescuing growth of sdo1-depleted yeast, bone marrow failure model; z-score at 10 µM; S. cerevisiae sdo1-depleted JHY4D growth rescue, OD600 30 h; active compounds read high; pdr5 snq2 efflux-pump mutant strain; AID 817; 0.21% of 140,000 active;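 active = z-score above 3 at both the 24 hr and the 30 hr optical density reads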
Yeast growth inh: yeast BB579 growth reduction in restrictive medium; S. cerevisiae BB579 growth, OD615, 48 h; 0.51% of 140,000 active; inhibition, % at 10 µM;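 active = inhibition above a set limit, 3 SD over the mean compound inhibition, cut at about 44% in these data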
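test system = yeast BB579 (DeaD) | buffer or medium = restrictive CSMM-D medium | doses = single compound dose of 10 µM, 0.25% DMSO final | times = 4 h preincubation and 48 h exposure at 30 °C | technique = culture absorbance at 615 nm | benchmarks = amphotericin B 10 µg/mL, positive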
HCT116 PTEN-null: suppresses growth of cells with PTEN deletion; HCT116 PTEN-null viability, CellTiter-Glo, 60 h; active compounds read low; viability, % at 10 µM; 1.2% of 140,000 active;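 active = viability at or below a set limit, 4 SD under the median of all tested compounds, cut at about 3.7% in these data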;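 note: PTEN knockout HCT116 line with beta catenin targeted HCT116 as companion control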
bCat KO growth: beta-catenin-lacking colon tumor cell growth suppression; 1.5% of 140,000 active; HCT116 beta-catenin knockout viability, CellTiter-Glo, 60 h; active compounds read low; viability, % at 10 µM;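 active = viability at or under a set limit, the compound median less 4 SD, cut at about 6% in these data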
Yeast life ext: yeast lifespan extension; inhibition of the nicotinamide effect, % at 10 µM; AID 775; S. cerevisiae growth with nicotinamide, OD615; deaD strain in restrictive glucose medium; 0.68% of 130,000 active;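 active = inhibition above a set limit, placed 3 SD over the median of all compounds, cut at about 26% in these data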
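Test system: DeaD-strain S. cerevisiae / Buffer or medium: restrictive glucose medium / Also added: nicotinamide 1.5 mM / Doses: one concentration, 10 µM, DMSO 0.25% / Schedule: 48 h at 30 °C / Signal: OD615 measurement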
Large screens that a line does not name were inactive.

CN1CCN(NC(=O)c2cc(S(=O)(=O)N3CCOCC3)c(Cl)cc2Cl)CC1	none
CCOc1cc(CNc2ccc(O)cc2)cc(Br)c1OCc1ccccc1F	bCat KO growth 4.0
O=C(N/N=C/c1ccc(F)cc1)c1sccc1OCc1ccc(F)cc1	none
O=C(Nc1ccccc1-c1nc2ccccc2[nH]1)c1sc2ccccc2c1Cl	HCT116 PTEN-null 1.9, bCat KO growth 4.0
O=C(Nc1ccccc1-c1nc2ccccc2[nH]1)c1ccc(S(=O)(=O)N2CCCCC2)cc1	Yeast life ext 42.0 (no result: HCT116 PTEN-null)
CCSc1nnc(NC(=O)c2ccccn2)s1	Yeast growth inh 97.3
COc1ccc2nc(NC(=O)CCc3nc(-c4ccccc4F)no3)sc2c1	none
Cc1c(Cl)cccc1N=Cc1ccc([N+](=O)[O-])s1	Yeast growth inh 57.1
O=[N+]([O-])c1ccc(N2CCC(O)CC2)nc1	none
O=C(O)C1CCCCC1C(=O)Nc1ccc(F)cc1F (stereo not drawn)	none
O=C(N/N=C/c1ccc([N+](=O)[O-])o1)c1cc(-c2ccncc2)nc2ccccc12	HCT116 PTEN-null 3.3, bCat KO growth 2.8
OC(COc1ccc2ccccc2c1Br)Cn1cnc(-c2ccccc2)c1 (stereo not drawn)	Yeast growth inh 93
O=C(c1ccc(Cl)cc1)c1ccc(CN2C(=O)c3ccccc3C2=O)o1	none
c1ccc(-c2cnn3c(-c4ccccc4)c(-c4ccccc4)nc3n2)cc1	none
O=C1CC(c2ccccc2)CC(=O)C1Sc1ccc(Cl)cc1 (stereo not drawn)	Yeast life ext 40
COc1cc(/C=N/NC(=O)CN2CCCCC2)ccc1OCc1ccccc1	none
COc1cc(CNCc2ccccn2)ccc1OCc1ccc(Cl)cc1	none
COc1ccc(S(N)(=O)=O)cc1C(=O)NCCCN1CCN(c2cccc(Cl)c2)CC1	none
Cc1oc2c(c1C(=O)c1ccc(Cl)cc1)C(=O)C(=O)c1ccccc1-2	HCT116 PTEN-null 0.9, bCat KO growth 0.9
Oc1ccc(CN2CCN(c3ccccc3)CC2)c2cccnc12	HCT116 PTEN-null 2.8, bCat KO growth 3.0 (no result: Yeast life ext)
O=[N+]([O-])c1ccc(-n2nncc2-c2ccc(Cl)cc2)cc1	none
CN(C)c1ccc([C@@H]2[C@@H]([N+](=O)[O-])[C@H]3C=Cc4ccccc4N3[C@H]2C(=O)c2ccc(Cl)cc2)cc1	Yeast life ext 32
NC(=O)N/N=C/c1cc(Br)ccc1OC(=O)c1ccccc1	none
CC(=O)c1cccc(NC(=O)COc2ccccc2)c1	none
COc1ccc(NC(=O)CCCn2c(=O)c3sccc3n(Cc3ccccc3C)c2=O)cc1	none
COc1cccc(NC(=O)C(=O)N/N=C/c2cc(C)n(-c3ccc(Cl)c(Cl)c3)c2C)c1	none
CC1(C(=O)N/N=C/c2ccc([N+](=O)[O-])o2)CC1(Br)Br (stereo not drawn)	HCT116 PTEN-null 2.5, bCat KO growth 2.6
Oc1c(CN2CCCCC2)cc(COCc2ccccc2)c2cccnc12	HCT116 PTEN-null 2.2, bCat KO growth 1.7
OC1C2CN3CCN(C2)CC1(Cc1ccccc1)C3 (stereo not drawn)	HCT116 PTEN-null 0.7, bCat KO growth 1.4 (no result: Yeast life ext)
CC(C)(C)c1nn(-c2ccccc2)c2[nH]c(=O)c(CNc3ccc4c(c3)OCCO4)cc12	none
COc1ccc(-n2c(=O)cc(N3CC(C)OC(C)C3)[nH]c2=O)cc1 (stereo not drawn)	none
Cc1ccc(CNCc2cc3c(C(C)(C)C)nn(-c4ccccc4)c3[nH]c2=O)cc1	bCat KO growth 3.7
Cn1c(Cl)cnc1C1CC(=O)c2cc(Cl)ccc2O1 (stereo not drawn)	HCT116 PTEN-null 1.8, bCat KO growth 2.8
COc1ccc(C)cc1NC(=O)CSc1nnc(CC(=O)Nc2ccccc2C)n1C	none
Cc1ccccc1C(=O)NC(=S)Nc1sc2c(c1C#N)CCC(C)C2 (stereo not drawn)	none
COc1ccc(C2(C(=O)O)CCCC2)cc1	Yeast life ext 35
Cc1ccc(C(=O)c2coc3c2C(=O)C(=O)c2ccccc2-3)cc1	HCT116 PTEN-null 1.4, bCat KO growth 1.8
CC(C)C[C@@H]1NC(=O)[C@H](Cc2ccc(O)cc2)NC(=O)[C@H](CCC(N)=O)NC(=O)c2cc([N+](=O)[O-])cc(I)c2NCC[C@@H](C(N)=O)NC1=O	none
O=C1OCC(CO)(CO)N=C1NNc1cc(Cl)ccc1Cl	Yeast growth inh 64
Cc1cc(C)n2nc(/C(C#N)=C/c3ccccc3)c(C#N)c2n1	none
COc1cc(NC(=S)NN2CCN(C)CC2)cc(OC)c1	none
C=CCNC1=C(Cl)C(=O)c2ccccc2C1=O	Yeast growth inh 60
O=c1[nH]c2ccccc2nc1Cc1ccccc1	Yeast life ext 43
CN(C)c1ccc(C2SCCN2C(=O)c2ccc([N+](=O)[O-])cc2)cc1 (stereo not drawn)	none
COc1ccccc1N1CCN(Cc2cc(Br)c(O)c3ncccc23)CC1	Yeast growth inh 97, HCT116 PTEN-null 2.1, bCat KO growth 2.2
CCOc1cc(CNCCO)cc(Br)c1OCc1ccc(Cl)cc1	HCT116 PTEN-null 1.2, bCat KO growth 1.7

Assay outcomes as filed in PubChem BioAssay.
